The text below walks through data of ChEMBL document CHEMBL4425104, “Structure-Based Design of Potent Nicotinamide Phosphoribosyltransferase Inhibitors with Promising in Vitro and in Vivo Antitumor Activities” (J Med Chem, 2016).

As usually defined, the IC50 is the concentration needed to halve the response being measured. By GI50 is commonly meant the concentration that inhibits growth by half. The term Cmax denotes the peak of the concentration-time curve. What is called Tmax is the time from dosing to the highest level. Broadly, the AUC(0-inf) is the area under the concentration-time curve extrapolated to infinity. A lower AUC(0-inf) goes with less exposure. For orientation: half-life means the time needed for the level to fall by half in the phase considered. A high value points to slow loss. As usually defined, the clearance is the rate of elimination divided by the concentration. A lower clearance goes with inefficient removal. For orientation: CL/F means the apparent clearance, not corrected for the fraction that reaches the circulation. As a reminder, the bioavailability is dose-corrected exposure relative to a reference, in per cent. A higher bioavailability goes with good availability.

Series [1] concerns the target T1, Nicotinamide phosphoribosyltransferase (Homo sapiens, UniProt P43490). The experiment in a line: Inhibition of recombinant NAMPT (unknown origin) using nicotinamide as substrate measured every 5 mins for 30 mins in presence of recombinant NMNAT1.
Series [2] has as its system HeLa. The experiment in a line: Cytotoxicity against human HeLa cells assessed as cell growth inhibition after 72 hrs by CCK-8 assay. Type of series: functional. The method, boiled down: (§1)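 HeLa, MCF7, H1975, U937 and MDA-MB-231 kept in RPMI or DMEM with 10% FBS and 1% pen/strep at 37 °C, 5% CO2. Seeded at 400-800 cells/well in 384-well format, exposed to a concentration series or solvent control for 72 h. CCK-8 added, absorbance read at 450 nm, IC50 fitted from dose-response curves.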
(Tetrazolium dyes change colour on reduction, which living cells bring about.)

Series [3] relates to MCF7. The experiment in a line: Cytotoxicity against human MCF7 cells assessed as cell growth inhibition after 72 hrs by CCK-8 assay. Type of series: functional. The note with it: MCF7, 72 h. A digest of the protocol:
as §1

The subject of series [4] is NCI-H1975. The experiment in a line: Cytotoxicity against human NCI-H1975 cells assessed as cell growth inhibition after 72 hrs by CCK-8 assay. It counts as functional. The note with it: NCI-H1975, 72 h. A digest of the protocol:
as §1

Series [5] relates to U-937. The experiment in a line: Cytotoxicity against human U937 cells assessed as cell growth inhibition after 72 hrs by CCK-8 assay. Type of series: functional. The note with it: U-937, 72 h. The method, boiled down:
as §1

For series [6], the system named is MDA-MB-231. Briefly: Cytotoxicity against human MDA-MB-231 cells assessed as cell growth inhibition after 72 hrs by CCK-8 assay. It counts as functional. The note with it: MDA-MB-231, 72 h. A digest of the protocol:
as §1

In series [7] the target is T1, Nicotinamide phosphoribosyltransferase. Briefly: Inhibition of NAMPT in human MCF7 cells assessed as decrease in NAD production after 24 hrs by NAD/NADH Glo assay. Type of series: cell-based. The method, boiled down: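 MCF-7 cells serum-starved over 12 h, then treated with compound or vehicle for 24 h. Washed in ice-cold PBS, lysed in 1% DTAB in 0.2 N NaOH diluted 1:1 with PBS, frozen at -80 °C.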

The nature of series [8]: Cmax in Sprague-Dawley rat at 5 mg/kg, iv measured up to 24 hrs by LC-MS analysis. It counts as ADME, organism-based. Also on record: dose 5 mg/kg, route intravenous. The note with it: in vivo.
Series [9] is described as follows: Cmax in Sprague-Dawley rat at 25 mg/kg, po measured up to 24 hrs by LC-MS analysis. It counts as ADME, organism-based. Further details: dose 25 mg/kg, route oral. The note with it: in vivo.
Series [10] in a line: Tmax in Sprague-Dawley rat at 5 mg/kg, iv by LC-MS analysis. It counts as ADME, organism-based. The note with it: in vivo.
Series [11] can be described thus: Tmax in Sprague-Dawley rat at 25 mg/kg, po by LC-MS analysis. Type of series: ADME, organism-based. The note with it: in vivo.
The nature of series [12]: AUC (0 to infinity) in Sprague-Dawley rat at 5 mg/kg, iv measured up to 24 hrs by LC-MS analysis. Further details: dose 5 mg/kg, time infinity, route intravenous. It counts as ADME, organism-based. The note with it: in vivo.
Series [13] in a line: AUC (0 to infinity) in Sprague-Dawley rat at 25 mg/kg, po measured up to 24 hrs by LC-MS analysis. The note with it: in vivo. It counts as ADME, organism-based. Further details: dose 25 mg/kg, route oral, time infinity.
Series [14] in a line: Half life in Sprague-Dawley rat at 5 mg/kg, iv by LC-MS analysis. Type of series: ADME, organism-based. The note with it: in vivo.
Series [15] is described as follows: Half life in Sprague-Dawley rat at 25 mg/kg, po by LC-MS analysis. It counts as ADME, organism-based. The note with it: in vivo.
Series [16] can be described thus: Plasma clearance in Sprague-Dawley rat at 5 mg/kg, iv measured up to 24 hrs by LC-MS analysis. Type of series: ADME, organism-based.
Series [17] is described as follows: Plasma clearance in Sprague-Dawley rat at 25 mg/kg, po measured up to 24 hrs by LC-MS analysis. It counts as ADME, organism-based.
Series [18] can be described thus: Oral bioavailability in Sprague-Dawley rat at 25 mg/kg measured up to 24 hrs by LC-MS analysis. Type of series: ADME, organism-based. The note with it: in vivo.
In series [19] the test system is MDA-MB-231. The experiment in a line: Antitumor activity against human MDA-MB-231 cells xenografted in nude SCID mouse assessed as tumor growth inhibition at 15 mg/kg, iv qd administered 4 days per week for 4 weeks. It counts as functional. The note with it: MDA-MB-231, iv, read-out: TGI. The method, boiled down:
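Female SCID nude mice, 6 weeks old, given 1 × 10^6 MDA-MB-231 cells into the lower left mammary fat pad. At 100–300 mm3 tumours, randomised to groups of n = 5 and dosed i.v. at 15 mg/kg or vehicle 4 days a week. Volume = L × W²/2; TGI = [1 − (T − T0)/(C − C0)] × 100 from mean volumes; body weight followed.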
In general terms: Xenograft models place foreign cells or tissue in a host animal.

Series [20] is described as follows: Toxicity in nude SCID mouse assessed as mortality at 15 mg/kg, iv qd administered 4 days per week for 4 weeks. Type of series: organism-based. The note with it: in vivo. A digest of the protocol: (§2)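 Female SCID nude mice (6 weeks) bearing MDA-MB-231 orthotopic tumours (1 × 10^6 cells in lower left mammary fat pad). Randomised at tumour volume 100–300 mm3 into vehicle or treatment groups (n = 5). Dosing 15 mg/kg i.v., 4 days a week. Vehicle elsewhere given as 2% DMSO, 4% EtOH, 4% castor oil, 90% water. Body weight and mortality recorded during treatment.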

Series [21] in a line: Toxicity in nude SCID mouse assessed as body weight loss at 15 mg/kg, iv qd administered 4 days per week for 4 weeks. It counts as organism-based. The note with it: in vivo. A digest of the protocol:
as §2

Series [22] is described as follows: Ratio of Cmax in Sprague-Dawley rat to IC50 for NAMPT in human MCF7 cells. Type of series: ADME, cell-based.

T1 sequence (P43490 whole entry): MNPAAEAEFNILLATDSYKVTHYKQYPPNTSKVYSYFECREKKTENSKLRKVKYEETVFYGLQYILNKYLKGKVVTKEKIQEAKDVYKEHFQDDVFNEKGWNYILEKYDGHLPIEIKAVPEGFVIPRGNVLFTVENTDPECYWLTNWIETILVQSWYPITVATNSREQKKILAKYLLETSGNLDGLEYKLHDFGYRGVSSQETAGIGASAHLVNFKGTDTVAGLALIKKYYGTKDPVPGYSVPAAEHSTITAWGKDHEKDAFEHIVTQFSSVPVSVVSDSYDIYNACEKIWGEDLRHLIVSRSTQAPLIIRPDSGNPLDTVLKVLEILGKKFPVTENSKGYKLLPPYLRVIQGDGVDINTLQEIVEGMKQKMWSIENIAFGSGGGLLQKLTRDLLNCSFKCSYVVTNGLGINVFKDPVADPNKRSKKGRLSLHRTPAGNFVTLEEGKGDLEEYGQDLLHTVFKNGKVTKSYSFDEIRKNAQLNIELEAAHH

With `CC(C)N(CCc1c[nH]c2ccccc12)Cc1ccc(NCCCCCNC(=O)/C=C/c2cccnc2)cc1`, the IC50 was determined as 25.3 nM in series [1] and 0.155 nM in series [7]. In addition, the GI50 in series [2] worked out at 0.5 nM; in [3], 0.13 nM; in series [4], 1.61 nM; in [5], 0.25 nM; in series [6], 0.15 nM. Further, the values for the peak concentration (Cmax) in series [8] and in series [9] were 3790 ng/mL and 108 ng/mL, respectively. Also, the Tmax in series [10] was 1.98 min; in series [11], 2 h. The results for the AUC(0-inf) in series [12] and in series [13] were 1710 ng·h/mL and 374 ng·h/mL, respectively. Moreover, the results for the half-life in series [14] and in series [15] were 1.55 h and 2.37 h, respectively. In [16], the clearance is 49 mL/min/kg. Also, in [17], the CL/F was 1140 mL/min/kg. Also, the bioavailability in [18] came out at 4.4%. For the same compound, the inhibition in vivo at 15 mg/kg in series [19] was 73.8%. The Activity result in series [20] and in series [21] was “Non-Toxic” throughout. For the same compound, the Ratio in series [22] was determined as 500.
